In the M2OR odorant receptor database:

How the values were obtained:
Conditions in all cases: stereoisomer not certain
OR5D13 (Homo sapiens) = OR5D13 (Homo sapiens) (UniProt Q8NGL4)
Summary of the method: (§1)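 Transient luciferase assays in mammalian cell lines were common, though methods varied by source. The values come from published papers and their supplementary material, with extra details from the original authors when needed. Responsive refers to a measured signal the original authors judged statistically different from baseline, and non-responsive (inactive) to the remainder.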

OR5D14 (Homo sapiens) = OR5D14 (Homo sapiens) (UniProt Q8NGL3)
OR5D14 (Homo sapiens), sequence (Q8NGL3 whole entry): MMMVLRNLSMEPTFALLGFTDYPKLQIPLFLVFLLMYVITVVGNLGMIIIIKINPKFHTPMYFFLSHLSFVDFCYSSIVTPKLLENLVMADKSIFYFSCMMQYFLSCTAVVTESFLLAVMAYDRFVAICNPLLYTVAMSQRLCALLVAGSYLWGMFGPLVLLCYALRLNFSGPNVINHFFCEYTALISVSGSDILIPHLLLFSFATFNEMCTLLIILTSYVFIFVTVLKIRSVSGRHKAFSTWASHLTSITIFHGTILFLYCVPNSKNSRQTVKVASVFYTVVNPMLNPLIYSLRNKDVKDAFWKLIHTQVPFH
Summary of the method: as §1

OR5D16 (Homo sapiens) = OR5D16 (Homo sapiens) (UniProt Q8NGK9)
OR5D16 (Homo sapiens), sequence (Q8NGK9 whole entry): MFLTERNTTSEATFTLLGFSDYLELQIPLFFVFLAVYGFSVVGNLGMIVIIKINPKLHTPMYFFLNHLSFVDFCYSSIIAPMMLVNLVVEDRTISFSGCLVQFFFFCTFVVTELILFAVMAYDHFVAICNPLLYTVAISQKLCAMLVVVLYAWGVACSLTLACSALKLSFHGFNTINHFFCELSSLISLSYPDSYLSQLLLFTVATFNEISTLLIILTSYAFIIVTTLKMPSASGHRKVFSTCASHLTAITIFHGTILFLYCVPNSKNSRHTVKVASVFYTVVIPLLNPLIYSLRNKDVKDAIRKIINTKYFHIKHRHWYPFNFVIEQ
Summary of the method: as §1

OR5D18 (Homo sapiens) = OR5D18 (Homo sapiens) (UniProt Q8NGL1)
OR5D18 (Homo sapiens), sequence (Q8NGL1 whole entry): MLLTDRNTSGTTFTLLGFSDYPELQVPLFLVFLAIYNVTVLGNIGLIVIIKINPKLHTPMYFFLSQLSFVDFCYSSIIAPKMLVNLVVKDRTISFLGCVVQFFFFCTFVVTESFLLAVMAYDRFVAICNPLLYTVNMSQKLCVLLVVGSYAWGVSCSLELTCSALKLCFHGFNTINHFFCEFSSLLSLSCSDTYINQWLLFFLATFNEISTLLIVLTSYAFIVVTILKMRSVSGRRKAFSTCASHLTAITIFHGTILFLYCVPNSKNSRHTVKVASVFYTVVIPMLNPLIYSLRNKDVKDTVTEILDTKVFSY
Summary of the method: as §1

OR5DD C62Y = test system: OR5DD C62Y
OR5DD C62Y, sequence (as listed by the source, stated change not applied): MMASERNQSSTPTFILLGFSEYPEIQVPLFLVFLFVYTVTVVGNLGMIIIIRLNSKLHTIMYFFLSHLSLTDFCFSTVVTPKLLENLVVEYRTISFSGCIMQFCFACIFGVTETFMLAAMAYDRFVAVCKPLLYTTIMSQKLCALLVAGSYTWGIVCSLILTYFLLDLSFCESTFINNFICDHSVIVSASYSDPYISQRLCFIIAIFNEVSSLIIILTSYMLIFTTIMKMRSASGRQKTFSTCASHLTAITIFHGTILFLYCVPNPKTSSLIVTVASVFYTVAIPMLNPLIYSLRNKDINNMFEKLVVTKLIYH
Summary of the method: as §1

OR5DE S249A L290P = test system: OR5DE S249A L290P
Summary of the method: as §1

OR5DG A156T = test system: OR5DG A156T
OR5DG A156T, sequence (as listed by the source, stated change not applied): as the sequence (Q8NGK9 whole entry) above, with A156T counted along it
Summary of the method: as §1

OR5DI = test system: OR5DI
OR5DI, sequence (as listed by the source): as the sequence (Q8NGL1 whole entry) above, with N136D counted along it
Summary of the method: as §1

OR5F1 (Homo sapiens) = OR5F1 (Homo sapiens) (UniProt O95221)
OR5F1 (Homo sapiens), sequence (O95221 whole entry): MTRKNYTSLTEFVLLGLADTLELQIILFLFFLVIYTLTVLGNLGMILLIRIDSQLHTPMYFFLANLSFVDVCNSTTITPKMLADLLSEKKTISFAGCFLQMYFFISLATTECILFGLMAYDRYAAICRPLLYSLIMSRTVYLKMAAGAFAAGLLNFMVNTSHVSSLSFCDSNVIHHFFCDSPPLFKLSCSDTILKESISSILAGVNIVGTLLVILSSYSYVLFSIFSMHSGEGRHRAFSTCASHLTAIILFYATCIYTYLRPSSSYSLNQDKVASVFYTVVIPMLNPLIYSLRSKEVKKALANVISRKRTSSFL
Summary of the method: as §1

OR5F1 = test system: OR5F1
OR5F1, sequence (as listed by the source): as the sequence (O95221 whole entry) above, with S294N counted along it
Summary of the method: as §1

OR5H1 (Homo sapiens) = OR5H1 (Homo sapiens) (UniProt A6NKK0)
OR5H1 (Homo sapiens), sequence (A6NKK0 whole entry): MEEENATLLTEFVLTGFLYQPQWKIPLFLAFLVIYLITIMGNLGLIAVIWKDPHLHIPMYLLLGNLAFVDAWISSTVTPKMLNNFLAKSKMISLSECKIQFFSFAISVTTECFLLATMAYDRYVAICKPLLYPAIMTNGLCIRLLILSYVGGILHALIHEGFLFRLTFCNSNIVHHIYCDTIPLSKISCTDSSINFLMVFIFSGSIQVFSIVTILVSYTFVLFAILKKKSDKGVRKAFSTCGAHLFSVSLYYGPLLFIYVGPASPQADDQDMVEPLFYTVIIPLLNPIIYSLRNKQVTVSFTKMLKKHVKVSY
Summary of the method: as §1

OR5H1 F17L A30T H56Q = test system: OR5H1 F17L A30T H56Q
Summary of the method: as §1

OR5H1 T181N = test system: OR5H1 T181N
OR5H1 T181N, sequence (as listed by the source, stated change not applied): as the sequence (A6NKK0 whole entry) above, with T181N counted along it
Summary of the method: as §1

OR5H14 (Homo sapiens) = OR5H14 (Homo sapiens) (UniProt A6NHG9)
OR5H14 (Homo sapiens), sequence (A6NHG9 whole entry): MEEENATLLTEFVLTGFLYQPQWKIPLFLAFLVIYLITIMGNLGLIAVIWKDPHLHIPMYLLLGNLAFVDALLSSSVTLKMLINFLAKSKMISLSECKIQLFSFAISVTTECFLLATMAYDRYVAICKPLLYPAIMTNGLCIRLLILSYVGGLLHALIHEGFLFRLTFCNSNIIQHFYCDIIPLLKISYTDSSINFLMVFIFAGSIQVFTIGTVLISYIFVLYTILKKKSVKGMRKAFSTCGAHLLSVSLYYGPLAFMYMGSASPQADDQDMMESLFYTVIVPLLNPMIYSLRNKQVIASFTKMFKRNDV
Summary of the method: as §1

OR5H15 (Homo sapiens) = OR5H15 (Homo sapiens) (UniProt A6NDH6)
OR5H15 (Homo sapiens), sequence (A6NDH6 whole entry): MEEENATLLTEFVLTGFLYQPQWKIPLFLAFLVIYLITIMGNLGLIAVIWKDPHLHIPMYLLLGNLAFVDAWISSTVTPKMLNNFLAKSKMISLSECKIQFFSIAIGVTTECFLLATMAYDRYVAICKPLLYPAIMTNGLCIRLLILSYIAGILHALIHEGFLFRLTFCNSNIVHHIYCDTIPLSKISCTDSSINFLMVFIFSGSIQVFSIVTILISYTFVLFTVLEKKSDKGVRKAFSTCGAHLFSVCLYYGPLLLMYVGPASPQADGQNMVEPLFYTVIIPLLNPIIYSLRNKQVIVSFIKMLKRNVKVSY
Summary of the method: as §1

OR5H1 = test system: OR5H1
OR5H1, sequence (as listed by the source): as the sequence (A6NKK0 whole entry) above, with I153L, T181I counted along it
Summary of the method: as §1

OR5H2 = test system: OR5H2
OR5H2, sequence (as listed by the source): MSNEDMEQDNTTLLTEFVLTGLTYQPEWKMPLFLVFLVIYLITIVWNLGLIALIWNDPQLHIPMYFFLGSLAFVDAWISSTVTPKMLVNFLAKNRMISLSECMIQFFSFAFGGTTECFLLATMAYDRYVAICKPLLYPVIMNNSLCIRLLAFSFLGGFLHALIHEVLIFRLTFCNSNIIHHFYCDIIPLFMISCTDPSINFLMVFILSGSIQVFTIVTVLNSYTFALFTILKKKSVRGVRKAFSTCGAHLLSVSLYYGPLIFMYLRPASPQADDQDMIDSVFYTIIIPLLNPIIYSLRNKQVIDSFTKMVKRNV
Summary of the method: as §1

OR5H6 (Homo sapiens) = OR5H6 (Homo sapiens) (UniProt Q8NGV6)
OR5H6 (Homo sapiens), sequence (Q8NGV6 whole entry): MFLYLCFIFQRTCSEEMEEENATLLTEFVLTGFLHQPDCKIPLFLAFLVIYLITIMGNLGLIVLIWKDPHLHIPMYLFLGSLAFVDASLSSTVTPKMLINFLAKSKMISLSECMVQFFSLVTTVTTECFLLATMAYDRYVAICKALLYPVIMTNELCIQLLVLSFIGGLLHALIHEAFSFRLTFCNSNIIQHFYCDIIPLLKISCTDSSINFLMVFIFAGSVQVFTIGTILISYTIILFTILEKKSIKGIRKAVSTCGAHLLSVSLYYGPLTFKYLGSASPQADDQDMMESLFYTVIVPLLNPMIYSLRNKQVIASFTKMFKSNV
Summary of the method: as §1

OR5G3 (Homo sapiens) = OR5G3 (Homo sapiens) (UniProt P0C626)
OR5G3 (Homo sapiens), sequence (P0C626 whole entry): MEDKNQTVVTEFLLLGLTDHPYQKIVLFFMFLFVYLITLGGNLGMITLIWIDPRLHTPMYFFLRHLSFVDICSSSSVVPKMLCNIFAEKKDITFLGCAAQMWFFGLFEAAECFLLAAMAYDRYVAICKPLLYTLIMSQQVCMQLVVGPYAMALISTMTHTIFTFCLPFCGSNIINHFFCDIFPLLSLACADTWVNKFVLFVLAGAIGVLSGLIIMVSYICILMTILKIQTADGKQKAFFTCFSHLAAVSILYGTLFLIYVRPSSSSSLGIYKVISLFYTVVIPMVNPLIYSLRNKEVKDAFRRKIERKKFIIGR
Summary of the method: as §1

OR5H8 (Homo sapiens) = OR5H8 (Homo sapiens) (UniProt P0DN80)
OR5H8 (Homo sapiens), sequence (P0DN80 whole entry): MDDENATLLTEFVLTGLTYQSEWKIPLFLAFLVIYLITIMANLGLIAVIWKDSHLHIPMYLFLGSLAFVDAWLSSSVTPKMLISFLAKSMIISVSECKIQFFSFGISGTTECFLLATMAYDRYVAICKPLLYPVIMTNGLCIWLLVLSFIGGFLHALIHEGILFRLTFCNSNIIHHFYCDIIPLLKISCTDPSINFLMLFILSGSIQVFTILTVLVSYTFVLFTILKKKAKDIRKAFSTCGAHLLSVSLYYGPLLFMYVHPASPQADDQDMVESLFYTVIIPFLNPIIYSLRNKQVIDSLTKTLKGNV
Summary of the method: as §1

Measured: odorant receptor agonist call;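 further: active if original authors judged signal statistically different from baseline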

OR5D13 (Homo sapiens), sequence (Q8NGL4 whole entry): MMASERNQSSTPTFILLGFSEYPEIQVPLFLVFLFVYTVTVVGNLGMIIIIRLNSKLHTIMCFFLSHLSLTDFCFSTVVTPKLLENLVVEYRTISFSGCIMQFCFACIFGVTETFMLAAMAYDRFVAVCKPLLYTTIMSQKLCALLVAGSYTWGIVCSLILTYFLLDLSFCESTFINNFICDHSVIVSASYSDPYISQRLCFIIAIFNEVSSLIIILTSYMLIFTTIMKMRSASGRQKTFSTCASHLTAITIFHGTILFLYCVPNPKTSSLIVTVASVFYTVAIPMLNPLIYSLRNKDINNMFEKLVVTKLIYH

C=CCOC(=O)Cc1ccccc1
not listed: OR5G3 (Homo sapiens) | OR5H8 (Homo sapiens)
inactive: all other assays above

Cc1c([N+](=O)[O-])c(C)c([N+](=O)[O-])c(C(C)(C)C)c1[N+](=O)[O-]
inactive: OR5D13 (Homo sapiens) | OR5D14 (Homo sapiens) | OR5D16 (Homo sapiens) | OR5D18 (Homo sapiens) | OR5F1 (Homo sapiens) | OR5G3 (Homo sapiens) | OR5H14 (Homo sapiens) | OR5H15 (Homo sapiens) | OR5H2 | OR5H6 (Homo sapiens) | OR5H8 (Homo sapiens)
